Measured values taken from ChEMBL document CHEMBL1156517, “Targeting thyroid hormone receptor-beta agonists to the liver reduces cholesterol and triglycerides and improves the therapeutic index” (Proc Natl Acad Sci U S A, 2007).

Experiments:
Set-up in all cases: dose 5 mg/kg, route oral
Settings in all cases: in vivo
Brain = assay: Biodistribution in Sprague-Dawley rat brain at 5 mg/kg, po after 3 hrs; assay type: ADME, organism-based
Method in brief: (§1)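 Male SD rats (n = 4 per group) were dosed orally with [¹⁴C]-labelled prodrug at 5 mg/kg. Animals were killed 3 or 24 h after dosing. Harvested tissues, blood and plasma were processed and analysed directly for radioactivity by liquid scintillation counting.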

Kidney [1] = assay: Biodistribution in Sprague-Dawley rat kidney at 5 mg/kg, po after 24 hrs; assay type: ADME, organism-based; method in brief: as §1
[2] = Biodistribution in Sprague-Dawley rat cervical lymph node at 5 mg/kg, po after 24 hrs; assay type: ADME, organism-based; method in brief: as §1
Lung = assay: Biodistribution in Sprague-Dawley rat lung at 5 mg/kg, po after 3 hrs; assay type: ADME, organism-based; method in brief: as §1
[3] = Biodistribution in Sprague-Dawley rat femur bone at 5 mg/kg, po after 3 hrs; assay type: ADME, organism-based, Bone element; method in brief: as §1
Kidney [4] = assay: Biodistribution in Sprague-Dawley rat kidney at 5 mg/kg, po after 3 hrs; assay type: ADME, organism-based; method in brief: as §1
Testes [5] = assay: Biodistribution in Sprague-Dawley rat testes at 5 mg/kg, po after 24 hrs; assay type: ADME, organism-based, Testis
Method in brief: (§2)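 Male SD rats (n = 4 per group) were given [¹⁴C]-labelled compound at 5 mg/kg per os. They were killed 3 and 24 h after dosing. Harvested tissues were processed and radioactivity was measured directly by liquid scintillation counting.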

Prostate gland = assay: Biodistribution in Sprague-Dawley rat prostate at 5 mg/kg, po after 24 hrs; assay type: ADME, organism-based; method in brief: as §1
[6] = Biodistribution in Sprague-Dawley rat epididymal fat at 5 mg/kg, po after 24 hrs; assay type: ADME, organism-based, Adipose tissue; method in brief: as §1
Testes [7] = assay: Biodistribution in Sprague-Dawley rat testes at 5 mg/kg, po after 3 hrs; assay type: ADME, organism-based, Testis; method in brief: as §2
Blood = assay: Biodistribution in Sprague-Dawley rat blood at 5 mg/kg, po after 24 hrs; assay type: ADME, organism-based; method in brief: as §1
Liver [8] = assay: Biodistribution in Sprague-Dawley rat liver at 5 mg/kg, po after 3 hrs; assay type: ADME, organism-based; method in brief: as §1
Adrenal gland [9] = assay: Biodistribution in Sprague-Dawley rat adrenal gland at 5 mg/kg, po after 24 hrs; assay type: ADME, organism-based; method in brief: as §1
[10] = Biodistribution in Sprague-Dawley rat pituitary gland at 5 mg/kg, po after 3 hrs; assay type: ADME, organism-based; method in brief: as §1
Thyroid gland = assay: Biodistribution in Sprague-Dawley rat thyroid at 5 mg/kg, po after 24 hrs; assay type: ADME, organism-based; method in brief: as §2
Adrenal gland [11] = assay: Biodistribution in Sprague-Dawley rat adrenal gland at 5 mg/kg, po after 3 hrs; assay type: ADME, organism-based; method in brief: as §1
[12] = Biodistribution in Sprague-Dawley rat small intestine at 5 mg/kg, po after 3 hrs; assay type: ADME, organism-based; method in brief: as §1
Zone of skin = assay: Biodistribution in Sprague-Dawley rat skin at 5 mg/kg, po after 24 hrs; assay type: ADME, organism-based; method in brief: as §1
[13] = Biodistribution in Sprague-Dawley rat mesenteric lymph at 5 mg/kg, po after 24 hrs; assay type: ADME, organism-based, Mesenteric lymph node; method in brief: as §1
[14] = Biodistribution in Sprague-Dawley rat large intestine at 5 mg/kg, po after 24 hrs; assay type: ADME, organism-based; method in brief: as §1
[15] = Biodistribution in Sprague-Dawley rat pituitary gland at 5 mg/kg, po after 24 hrs; assay type: ADME, organism-based; method in brief: as §1
[16] = Biodistribution in Sprague-Dawley rat femur bone at 5 mg/kg, po after 24 hrs; assay type: ADME, organism-based, Bone element; method in brief: as §1
[17] = Biodistribution in Sprague-Dawley rat eyes at 5 mg/kg, po after 24 hrs; assay type: ADME, organism-based, Eye; method in brief: as §1
Heart = assay: Biodistribution in Sprague-Dawley rat heart at 5 mg/kg, po after 3 hrs; assay type: ADME, organism-based; method in brief: as §1
Plasma = assay: Biodistribution in Sprague-Dawley rat plasma at 5 mg/kg, po after 3 hrs; assay type: ADME, organism-based; method in brief: as §1
Liver [18] = assay: Biodistribution in Sprague-Dawley rat liver at 5 mg/kg, po after 24 hrs; assay type: ADME, organism-based; method in brief: as §1
[19] = Biodistribution in Sprague-Dawley rat eyes at 5 mg/kg, po after 3 hrs; assay type: ADME, organism-based, Eye; method in brief: as §1
Thymus = assay: Biodistribution in Sprague-Dawley rat thymus at 5 mg/kg, po after 3 hrs; assay type: ADME, organism-based; method in brief: as §2
[20] = Biodistribution in Sprague-Dawley rat stomach at 5 mg/kg, po after 24 hrs; assay type: ADME, organism-based; method in brief: as §2
Spleen = assay: Biodistribution in Sprague-Dawley rat spleen at 5 mg/kg, po after 3 hrs; assay type: ADME, organism-based; method in brief: as §2

SMILES: Cc1cc(OCP2(=O)OCC[C@@H](c3cccc(Cl)c3)O2)cc([14CH3])c1Cc1ccc(O)c(C(C)C)c1 (stereo not given in full)
- Drug uptake (Brain): 0.03 nmol/g
- Drug uptake (Kidney [1]): 0.14 nmol/g
- Drug uptake [2]: 0.03 nmol/g
- Drug uptake (Lung): 0.31 nmol/g
- Drug uptake [3]: 0.14 nmol/g
- Drug uptake (Kidney [4]): 0.48 nmol/g
- Drug uptake (Testes [5]): 0.04 nmol/g
- Drug uptake (Prostate gland): 0.03 nmol/g
- Drug uptake [6]: 0.55 nmol/g
- Drug uptake (Testes [7]): 0.03 nmol/g
- Drug uptake (Blood): 0.05 nmol/g
- Drug uptake (Liver [8]): 6.67 nmol/g
- Drug uptake (Adrenal gland [9]): 0.09 nmol/g
- Drug uptake [10]: 0.09 nmol/g
- Drug uptake (Thyroid gland): 0.03 nmol/g
- Drug uptake (Adrenal gland [11]): 0.77 nmol/g
- Drug uptake [12]: 28.56 nmol/g
- Drug uptake (Zone of skin): 0.15 nmol/g
- Drug uptake [13]: 0.05 nmol/g
- Drug uptake [14]: 0.64 nmol/g
- Drug uptake [15]: 0.02 nmol/g
- Drug uptake [16]: 0.02 nmol/g
- Drug uptake [17]: 0.01 nmol/g
- Drug uptake (Heart): 0.36 nmol/g
- Drug uptake (Plasma): 0.15 nmol/g
- Drug uptake (Liver [18]): 3.67 nmol/g
- Drug uptake [19]: 0.04 nmol/g
- Drug uptake (Thymus): 0.09 nmol/g
- Drug uptake [20]: 0.22 nmol/g
- Drug uptake (Spleen): 2.57 nmol/g
